Source: PubChem BioAssay (Broad Institute)
Only some compounds are listed: those with a hit (about 3.1% of all), similar ones and a draw of the others.
ERAP1 inh = human ERAP1 aminopeptidase inhibitors, primary screen, biochemical, single point, plate reader. recombinant ERAP1, Leu-AMC fluorescence, 60 min. 0.15% of 340,000 active. inhibition, % at 10.7 µM;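 active means mean replicate inhibition of at least 30%, or all replicates individually reaching that 30% level; inactive means mean below 30% and not every replicate reaching it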
SIRT5 inh = SIRT5 desuccinylase inhibitors, primary screen, biochemical, fluorescence imaging, single point, set 5 | inhibition, % at 15 µM | NAD-dependent protein deacylase sirtuin-5, mitochondrial (Homo sapiens), Q9NXA8 | Purified SirT5, succinyl-peptide AMC, trypsin-coupled fluorescence | 1.1% of 330,000 active; in the data active means inhibition above about 15%
Target sequence (Q9NXA8 whole entry, looked up): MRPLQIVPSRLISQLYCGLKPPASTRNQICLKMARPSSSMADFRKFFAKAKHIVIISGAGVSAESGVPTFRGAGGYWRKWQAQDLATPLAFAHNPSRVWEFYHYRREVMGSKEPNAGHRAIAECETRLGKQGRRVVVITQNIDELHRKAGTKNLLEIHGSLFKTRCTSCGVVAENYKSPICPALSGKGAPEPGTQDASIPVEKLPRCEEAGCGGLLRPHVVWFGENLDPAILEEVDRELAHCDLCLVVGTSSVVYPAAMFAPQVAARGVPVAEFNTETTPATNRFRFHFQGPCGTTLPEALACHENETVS
CFTR F508del cor = F508del CFTR correction, initial screen, CFBE line, single point; CFBE cells, YFP halide quenching; stimulated with forskolin plus potentiator P3; % fluorescence drop versus neutral controls; activity (quench increase), % at 7.58 µM; 0.36% of 350,000 active;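 active means mean added fluorescence quench of at least 8% versus neutral control, with both replicates also reaching 8%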;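 further: cells transiently co-express mutant CFTR-F508del with the halide-sensitive YFP; corrector assay measuring rescue of mutant channel to the surface after 24 h compound exposure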
rRNA inh HTS = reduced GFP signal of wild-type E. coli, primary screen, bacterial rRNA inhibitor project, GFP/RFP fluorescence, OD600, single point | E. coli WT GFP vs humanized-ribosome RFP mutants, 24 h; stronger effect = lower value; DMSO median 0, no signal -100 | GFP signal change (wild-type ribosome), % (concentration not given with the values) | 1.6% of 350,000 active;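 active means significant combined selectivity score with lowered wild-type GFP, culture density cut under 30%, mutant RFP and density less affected; inactive means any of these conditions unmet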
S100A4 MyoIIA = inhibitors of S100A4-myosin IIA peptide binding, primary screen, biochemical, fluorescence polarization, TAMRA-MyoIIA peptide; Protein S100-A4 (Homo sapiens), P26447; inhibition, % at 10.7 µM; 0.14% of 360,000 active; AID 652163, 2013;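 active means mean inhibition of at least 70% across replicates, with every replicate also reaching that level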
Target sequence (P26447 whole entry, looked up): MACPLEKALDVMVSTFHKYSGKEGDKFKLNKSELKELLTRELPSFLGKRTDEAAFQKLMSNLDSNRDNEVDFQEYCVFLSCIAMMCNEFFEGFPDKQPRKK
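System – human S100A4 monomer protein, biochemical binding assay · Buffer or medium – Calcium-containing HEPES buffer, pH 7.2 · Timing – 5 min between mix addition and reading · Also added – TAMRA-labelled myosin IIA heavy-chain peptide probe, 5 nM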
A number is an active result; ! = not active in a repeat.

How did Cc1ccccc1NC(=S)N(Cc1cccs1)C1CCCCC1 do in these assays?
ERAP1 inh: inactive; SIRT5 inh: inactive; CFTR F508del cor: inactive; rRNA inh HTS: inactive; S100A4 MyoIIA: inactive

Results for S=C(c1ccc(Br)cc1)N1CCN(Cc2ccccc2)CC1 ?
ERAP1 inh: inactive; SIRT5 inh: inactive; CFTR F508del cor: inactive; rRNA inh HTS: -22; S100A4 MyoIIA: inactive

How did CC1=C(C(=O)OCc2ccccc2)C(c2ccccc2)NC(=O)N1CCCC(=O)O (stereo unspecified) do in these assays?
ERAP1 inh: inactive; SIRT5 inh: inactive; CFTR F508del cor: inactive; rRNA inh HTS: inactive; S100A4 MyoIIA: inactive

What do the screens show for `CN=C(Nc1cc(C)nn1-c1ccccc1)c1ccccc1`?
ERAP1 inh: inactive; SIRT5 inh: inactive; rRNA inh HTS: inactive; S100A4 MyoIIA: inactive

How did CC=Cc1ccc2n(c1=O)C[C@@H]1[C@@H](CO)[C@H](C(=O)N3CCCCC3)[C@H]2N1Cc1ccccn1 (mixture of isomers) do in these assays?
SIRT5 inh: inactive; rRNA inh HTS: inactive

Results for Cc1noc(C)c1NC(=O)Nc1ccc2c(c1)C(=O)N([C@H](C)CO)C[C@H](C)[C@@H](CN(C)C(=O)Nc1ccc(C(F)(F)F)cc1)OCCCC[C@H](C)O2 ?
ERAP1 inh: inactive; SIRT5 inh: 21; CFTR F508del cor: inactive; rRNA inh HTS: inactive; S100A4 MyoIIA: inactive

What do the screens show for `COc1cccc(S(=O)(=O)Nc2ccc3c(c2)OC[C@H](C)N(Cc2ccccc2F)C[C@@H](C)[C@@H](OC)CN(C)C3=O)c1`?
CFTR F508del cor: inactive; rRNA inh HTS: inactive

What do the screens show for `C[C@@H]1CCCCO[C@H](CN(C)C(=O)CCCN(C)C)[C@H](C)CN([C@@H](C)CO)C(=O)c2cc(NC(=O)Nc3ccc(C(F)(F)F)cc3)ccc2O1`?
CFTR F508del cor: inactive; rRNA inh HTS: inactive

Results for CCCCCCCCCC(=O)OCC(O)CO (stereo unspecified) ?
ERAP1 inh: inactive; SIRT5 inh: inactive; CFTR F508del cor: 8.2; S100A4 MyoIIA: inactive

What do the screens show for `C[C@@H](NC(=O)C[C@H]1C[C@H]2c3cc(NC(=O)c4ccc5c(c4)OCO5)ccc3O[C@H]2[C@@H](CO)O1)c1ccccc1`?
ERAP1 inh: inactive; SIRT5 inh: inactive; CFTR F508del cor: inactive; rRNA inh HTS: inactive; S100A4 MyoIIA: inactive

Results for C[C@H](O)C#Cc1cnc2c(c1)C(=O)N([C@H](C)CO)C[C@H](C)[C@H](CN(C)Cc1cccc(F)c1)O2 ?
ERAP1 inh: inactive; SIRT5 inh: inactive; CFTR F508del cor: inactive; rRNA inh HTS: inactive; S100A4 MyoIIA: inactive

Results for C[C@H]1CN([C@@H](C)CO)C(=O)c2cc(NC(=O)c3ccncc3)ccc2O[C@H]1CN(C)Cc1ccc2c(c1)OCO2 ?
SIRT5 inh: inactive; CFTR F508del cor: inactive; rRNA inh HTS: inactive

How did Cc1c(C(=O)NN)nn(-c2ccc(Cl)cc2)c(=O)c1C#N do in these assays?
ERAP1 inh: inactive; SIRT5 inh: inactive; CFTR F508del cor: inactive; rRNA inh HTS: -16; S100A4 MyoIIA: inactive

How did COc1ccccc1OCCNC(=O)C1CC(=O)N(c2ccccc2OC)C1 (stereo unspecified) do in these assays?
ERAP1 inh: inactive; SIRT5 inh: inactive; CFTR F508del cor: inactive; rRNA inh HTS: inactive; S100A4 MyoIIA: inactive

Results for C[C@@H]1CN([C@H](C)CO)C(=O)c2cccc(NC(=O)c3nc4ccccc4s3)c2O[C@@H]1CN(C)Cc1ccc(C(F)(F)F)cc1 ?
ERAP1 inh: inactive; SIRT5 inh: 25; CFTR F508del cor: inactive; rRNA inh HTS: inactive; S100A4 MyoIIA: inactive

What do the screens show for `C[C@H](CO)N1C[C@H](C)[C@@H](CN(C)C(=O)Nc2ccc3c(c2)OCO3)Oc2c(NC(=O)C3CC3)cccc2C1=O`?
ERAP1 inh: inactive; SIRT5 inh: 22!; CFTR F508del cor: inactive; rRNA inh HTS: inactive; S100A4 MyoIIA: inactive

What do the screens show for `COCC(=O)N(C)C[C@H]1Oc2cc(C#CCN(C)C)ccc2S(=O)(=O)N([C@@H](C)CO)C[C@H]1C`?
ERAP1 inh: inactive; SIRT5 inh: inactive; CFTR F508del cor: inactive; rRNA inh HTS: inactive; S100A4 MyoIIA: 112

What do the screens show for `Cc1nonc1OCCNCCNc1ccc([N+](=O)[O-])cc1Cl`?
ERAP1 inh: inactive; CFTR F508del cor: inactive; rRNA inh HTS: inactive; S100A4 MyoIIA: inactive

What do the screens show for `COc1ccc(Nc2cnn(-c3nc4ccccc4s3)c(=O)c2Cl)cc1`?
ERAP1 inh: inactive; SIRT5 inh: inactive; rRNA inh HTS: -25; S100A4 MyoIIA: inactive

What do the screens show for `Cc1cc(OCC(O)CNC(C)(C)C)ccc1Cl` (stereo unspecified)?
ERAP1 inh: inactive; SIRT5 inh: 21; CFTR F508del cor: inactive; rRNA inh HTS: inactive; S100A4 MyoIIA: inactive

Results for C[C@@H]1CCCCO[C@H](CN(C)C(=O)NC2CCCCC2)[C@@H](C)CN([C@H](C)CO)C(=O)c2cc(NC(=O)CCCN(C)C)ccc2O1 ?
ERAP1 inh: inactive; SIRT5 inh: inactive; CFTR F508del cor: inactive; rRNA inh HTS: inactive; S100A4 MyoIIA: inactive

How did CC(=O)N1C[C@H]2CON(C)[C@H]2C[C@H]1c1cccc(N2CCOCC2)c1 do in these assays?
ERAP1 inh: 108; SIRT5 inh: inactive; CFTR F508del cor: inactive; rRNA inh HTS: inactive; S100A4 MyoIIA: inactive

Results for O=C(CC1CC1)Nc1ccc2c(c1)[C@H]1C[C@@H](CC(=O)N3CCc4ccccc4C3)O[C@@H](CO)[C@H]1O2 ?
ERAP1 inh: inactive; SIRT5 inh: inactive; CFTR F508del cor: inactive; rRNA inh HTS: inactive; S100A4 MyoIIA: inactive

What do the screens show for `COc1ccc2c(c1)[nH]c1c(=O)n(/N=C/c3ccc(OC)c(CN4CCCC4)c3)cnc12`?
SIRT5 inh: inactive; CFTR F508del cor: 9.2; rRNA inh HTS: inactive; S100A4 MyoIIA: inactive

What do the screens show for `COc1ccc(/C=C/C(=O)N2CCN(c3ccccn3)CC2)cc1`?
ERAP1 inh: inactive; SIRT5 inh: inactive; CFTR F508del cor: inactive; rRNA inh HTS: -22.6; S100A4 MyoIIA: inactive

What do the screens show for `O=C(COc1ccc(Cl)cc1Cl)c1ccc[nH]1`?
SIRT5 inh: inactive; CFTR F508del cor: inactive; rRNA inh HTS: -31; S100A4 MyoIIA: inactive

What do the screens show for `CCCCN1C(=O)C(O)(CC(=O)c2c(C)n[nH]c2C)c2cc(Br)ccc21` (stereo unspecified)?
ERAP1 inh: inactive; SIRT5 inh: inactive; rRNA inh HTS: -21; S100A4 MyoIIA: inactive

What do the screens show for `COc1ccc(CNC(=O)C(c2ccco2)N(C(=O)Cc2cccs2)c2cccnc2)cc1` (stereo unspecified)?
ERAP1 inh: inactive; SIRT5 inh: 35; CFTR F508del cor: inactive; rRNA inh HTS: inactive; S100A4 MyoIIA: inactive

What do the screens show for `O=C(Cc1ccccc1)N1C[C@H]2[C@@H](c3ccccc31)[C@@H](CO)N2C(=O)c1cccc(F)c1`?
ERAP1 inh: inactive; SIRT5 inh: inactive; CFTR F508del cor: inactive; rRNA inh HTS: inactive; S100A4 MyoIIA: inactive
